Results as given in ChEMBL document CHEMBL1156979, “The impact of polyether chain length on the iron clearing efficiency and physiochemical properties of desferrithiocin analogues” (J Med Chem, 2010).
Active and inactive are the calls of the source. The calls are words filed in the database; no cut-off is given here.

Columns and labels:
Sapajus apella [1] = assay: Iron-clearing efficiency in iron-overloaded Cebus apella at 150 umol/kg, po measured daily once for 2 days by flame absorption spectroscopy relative to control; format: functional
Sapajus apella [2] = assay: Iron-clearing efficiency in iron-overloaded Cebus apella assessed as feces iron excretion at 150 umol/kg, po measured daily once for 5 days by lame absorption spectroscopy relative to control; format: functional
Sapajus apella [3] = assay: Iron-clearing efficiency in iron-overloaded Cebus apella assessed as urine iron excretion at 150 umol/kg, po measured daily once for 5 days by lame absorption spectroscopy relative to control; format: functional
Rattus norvegicus [4] = assay: Iron-clearing efficiency in non-iron-overloaded and bile duct-cannulated Sprague-Dawley rat assessed as time required to maximum bile iron excretion at 300 umol/kg, po; format: functional
Summary of the method: (§1)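 Non-iron-overloaded male Sprague-Dawley rats (400–450 g), bile duct-cannulated, given a single oral dose of 300 μmol/kg, either by gavage as monosodium salt or in capsules. Bile was collected at 3 h intervals for up to 48 h and urine every 24 h. Iron was measured by flame absorption spectroscopy. ICE = 24-h iron excretion of treated rats minus controls, divided by theoretical output (2:1 ligand:iron); percent. Mean ± SEM; one-tailed t-test.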

Rattus norvegicus [5] = assay: Iron-clearing efficiency in non-iron-overloaded and bile duct-cannulated Sprague-Dawley rat assessed as bile iron excretion at 300 umol/kg, po up to 12 hrs; format: functional, organism-based; summary of the method: as §1
Rattus norvegicus [6] = assay: Iron-clearing efficiency in non-iron-overloaded and bile duct-cannulated Sprague-Dawley rat at 300 umol/kg, po after 24 hrs relative to control; format: functional; summary of the method: as §1
Rattus norvegicus [7] = assay: Iron-clearing efficiency in non-iron-overloaded and bile duct-cannulated Sprague-Dawley rat assessed as bile iron excretion at 300 umol/kg, po after 24 hrs relative to control; format: functional; summary of the method: as §1
Rattus norvegicus [8] = assay: Iron-clearing efficiency in non-iron-overloaded and bile duct-cannulated Sprague-Dawley rat assessed as urine iron excretion at 300 umol/kg, po after 24 hrs relative to control; format: functional
Sapajus apella [9] = assay: Iron-clearing efficiency in iron-overloaded Cebus apella at 75 umol/kg, po measured daily once for 2 days by flame absorption spectroscopy relative to control; format: functional
Summary of the method: (§2)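 Iron-overloaded Cebus apella (3.5–4 kg; iv iron dextran to about 500 mg Fe/kg, ≥60 days before use) dosed orally at 75 μmol/kg, by gavage as monosodium salt (1 equiv NaOH in distilled water) or in capsules. Feces and urine collected every 24 h from 4 days pre-drug to 5 days post-drug; iron by flame absorption spectroscopy. ICE = 2-day post-drug iron minus 4-day baseline average, divided by theoretical output (2:1 ligand:iron); percent. Performance ratio = mean primate ICE/rodent ICE.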

Sapajus apella [10] = assay: Iron-clearing efficiency in iron-overloaded Cebus apella assessed as feces iron excretion at 75 umol/kg, po measured daily once for 5 days by lame absorption spectroscopy relative to control; format: functional
Sapajus apella [11] = assay: Iron-clearing efficiency in iron-overloaded Cebus apella assessed as urine iron excretion at 75 umol/kg, po measured daily once for 5 days by lame absorption spectroscopy relative to control; format: functional
[12] = Ratio of iron-clearing efficiency in iron-overloaded Cebus apella at 75 umol/kg, po to iron-clearing efficiency in non-iron-overloaded and bile duct-cannulated Sprague-Dawley rat at 300 umol/kg, po; format: functional, organism-based; summary of the method: as §2
Rattus norvegicus [13] = assay: Iron-clearing efficiency in non-iron-overloaded and bile duct-cannulated Sprague-Dawley rat assessed as bile iron excretion at 300 umol/kg, po up to 24 hrs; format: functional, organism-based; summary of the method: as §1

SMILES	Activity (Sapajus apella [1])	Activity (Sapajus apella [2])	Activity (Sapajus apella [3])	Time (Rattus norvegicus [4])	Activity (Rattus norvegicus [5])	Activity (Rattus norvegicus [6])	Activity (Rattus norvegicus [7])	Activity (Rattus norvegicus [8])	Activity (Sapajus apella [9])	Activity (Sapajus apella [10])	Activity (Sapajus apella [11])	Ratio [12]	Activity (Rattus norvegicus [13])
COCCOCCOCCOc1ccc(C2=N[C@@](C)(C(=O)O)CS2)c(O)c1	25.4%	96%	4%	3 h	Active	–	–	–	–	–	–	–	–
COc1ccc(C2=N[C@@](C)(C(=O)[O-])CS2)c(O)c1.[Na+]	24.4%	91%	9%	–	–	–	–	–	–	–	–	–	–
COCCOCCOCCOCCOc1ccc(C2=N[C@@](C)(C(=O)[O-])CS2)c(O)c1.[Na+]	–	–	–	6 h	–	12%	99%	1%	9.8%	52%	48%	0.8	Active
COCCOCCOc1ccc(C2=N[C@@](C)(C(=O)[O-])CS2)c(O)c1.[Na+]	–	–	–	–	–	–	–	–	26.3%	83%	7%	–	–
